Test results published in ChEMBL document CHEMBL1671645, “Pharmacokinetics and absorption of posaconazole oral suspension under various gastric conditions in healthy volunteers” (Antimicrob Agents Chemother, 2009).

Tests used:
Homo sapiens [1] = assay: AUC in healthy human at 400 mg BID, po administered as suspension for 7 days coadministered with nutritional supplement; format: ADME, organism-based, Plasma; details: in vivo, 168 h
How it was run: (§1)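 Twelve healthy subjects took oral suspension for 7 days as 400 mg BID or 200 mg QID, either fasting or with a Boost-type nutritional supplement, in a crossover with 14–21 day washouts. Nonfat snacks of 800 cal/day or less were allowed. Plasma was sampled 0–168 h after the day-7 morning dose only and analysed by LC-MS/MS. AUC is AUC_τ, normalized to dose.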

[2] = Half life in fasted healthy human at 400 mg administered as single dose suspension; format: ADME, organism-based; details: in vivo
How it was run: (§2)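 Single oral suspension dose in fasting healthy volunteers, alone, with 12 oz ginger ale, after esomeprazole 40 mg once each morning days −2 to 1, or both; four-way crossover, 7–10-day washout. EDTA plasma 0–168 h. LC-MS/MS (LLOQ 5.00 ng/ml). t1/2 = ln(2)/K from terminal log-linear regression; Tmax median.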

Homo sapiens [3] = assay: AUC in fasted healthy human at 400 mg BID, po administered as suspension for 7 days; format: ADME, organism-based, Plasma; details: in vivo, 168 h; how it was run: as §1
Homo sapiens [4] = assay: Toxicity in healthy human assessed as asthenia at 400 mg BID, po administered as suspension for 7 days coadministered with nutritional supplement; format: organism-based; details: in vivo, 168 h
How it was run: (§3)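 Healthy volunteers monitored for adverse events, vital signs, clinical laboratory values and 12-lead ECG. Adverse events tabulated by body system or organ class and severity and summarized by treatment across the crossover regimens.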

[5] = AUC in fasted healthy human at 400 mg administered as single dose suspension; format: ADME, organism-based; details: plasma
Homo sapiens [6] = assay: Toxicity in healthy human assessed as dizziness at 200 mg QID, po administered as suspension for 7 days coadministered with nutritional supplement; format: organism-based; details: in vivo, 168 h
How it was run: (§4)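 Healthy volunteers (n = 12) took oral posaconazole suspension (40 mg/ml) with Boost at each dose for 7 days in a four-way randomized crossover with a 14- to 21-day washout. Subjects stayed fasted throughout, with nonfat snacks up to 800 cal/day allowed. Safety covered adverse events, vital signs, clinical labs and 12-lead ECG, with AEs tabulated by body system and severity per treatment.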

Homo sapiens [7] = assay: Toxicity in healthy human assessed as adverse events at 400 mg administered as single dose suspension coadministered with nutritional supplement and 10 mg metoclopramide; format: organism-based; details: in vivo; how it was run: as §3
[8] = Tmax in healthy human at 400 mg BID, po administered as suspension for 7 days coadministered with nutritional supplement; format: ADME, organism-based; details: in vivo
How it was run: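 Healthy volunteers given oral suspension (40 mg/ml) for 7 days, fasted or with nutritional supplement (Boost); four-way crossover, 14–21-day washout, nonfat snacks ≤800 cal/day allowed. On day 7 only the morning dose was given; plasma sampled predose to 168 h after it. LC-MS/MS (LLOQ 5.00 ng/ml). t1/2 = ln(2)/K from log-linear terminal slope; Tmax as median.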

[9] = Apparent volume of distribution in fasted healthy human at 400 mg administered as single dose suspension coadministered with acidic carbonated beverage and proton pump inhibitor; format: ADME, organism-based; details: in vivo, read-out: Vc/F
How it was run: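 This was a four-way crossover in 12 healthy subjects with 7–10 day washouts. Each took one fasting 400 mg oral suspension dose, with 12 oz ginger ale and/or esomeprazole 40 mg once each morning on days −2 to 1, with dosing on day 1. Plasma was sampled 0–168 h and measured by LC-MS/MS (LLOQ 5.00 ng/ml). Analysis was noncompartmental, with CL/F = dose/AUC_I and V/F = (CL/F)/K.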

[10] = Half life in fasted healthy human at 400 mg administered as single dose suspension coadministered with acidic carbonated beverage; format: ADME, organism-based; details: in vivo; how it was run: as §2
Homo sapiens [11] = assay: Toxicity in healthy human assessed as dizziness at 400 mg administered as single dose suspension coadministered with nutritional supplement and 10 mg metoclopramide; format: organism-based; details: in vivo
How it was run: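 Three-way randomized crossover in 13 healthy volunteers with a 7- to 10-day washout. Each period was one 400-mg oral posaconazole suspension dose with a nutritional supplement. Metoclopramide 10 mg was given orally three times daily on the day before and the day of dosing; loperamide was a single 4 mg. Safety was assessed from adverse events, tabulated by body system and severity per treatment.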

[12] = Half life in healthy human at 400 mg administered as single dose suspension coadministered with nutritional supplement and 10 mg metoclopramide; format: ADME, organism-based; details: in vivo
How it was run: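 Single oral suspension dose with nutritional supplement, alone or with metoclopramide 10 mg orally three times daily on the day before and the day of dosing; three-way crossover, 7–10-day washout. EDTA plasma predose to 168 h, LC-MS/MS (LLOQ 5.00 ng/ml). t1/2 = ln(2)/K from terminal slope; Tmax median.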

Homo sapiens [13] = assay: Toxicity in healthy human assessed as adverse events at 400 mg administered as single dose suspension 5 mins before consumption of high fat meal; format: organism-based; details: in vivo; how it was run: as §3
[14] = Cmax in fasted healthy human plasma at 400 mg administered as single dose suspension 5 mins before consumption of high fat meal; format: ADME, organism-based; set-up: dose 400 mg
How it was run: (§5)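 In a crossover of 12 healthy subjects, each took a single 400 mg oral suspension dose 5 min before, midway through (about 10 min into a 20-min meal), or 20 min after a high-fat meal of about 50 g fat. Plasma was drawn 0–168 h and measured by LC-MS/MS. Parameters are noncompartmental, with AUC to the last measurable time.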

[15] = Apparent total body clearance in fasted healthy human at 400 mg administered as single dose suspension; format: ADME, organism-based; details: in vivo
Homo sapiens [16] = assay: Toxicity in healthy human assessed as asthenia at 200 mg QID, po administered as suspension for 7 days; format: organism-based; details: in vivo, 168 h; how it was run: as §3
[17] = AUC in healthy human at 400 mg administered as single dose suspension coadministered with nutritional supplement and 10 mg metoclopramide; format: ADME, organism-based; details: plasma
How it was run: (§6)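 A three-way crossover in 13 healthy subjects gave one 400 mg oral suspension dose with a nutritional supplement, either alone, with metoclopramide 10 mg orally three times daily on the day before and the day of dosing, or with a single 4 mg dose of loperamide. Plasma was taken 0–168 h for LC-MS/MS. Analysis was noncompartmental.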

[18] = Tmax in fasted healthy human at 400 mg administered as single dose suspension; format: ADME, organism-based; details: in vivo; how it was run: as §2
[19] = AUC in healthy human at 400 mg administered as single dose suspension coadministered with nutritional supplement and 4 mg loperamide as two 2 mg tablets; format: ADME, organism-based; details: plasma; how it was run: as §6
[20] = Half life in fasted healthy human at 400 mg administered as single dose suspension after 20 mins after consumption of high fat meal; format: ADME, organism-based; details: in vivo
How it was run: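 Single oral suspension dose in healthy volunteers while fasting, 5 min before, midway through (about 10 min into a 20-min meal), or 20 min after a high-fat meal (approx 50 g fat); four-way crossover, 7–10-day washout. Plasma 0–168 h by LC-MS/MS (LLOQ 5.00 ng/ml). t1/2 = ln(2)/K; Tmax median.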

Homo sapiens [21] = assay: Toxicity in healthy human assessed as headache at 400 mg BID, po administered as suspension for 7 days; format: organism-based; details: in vivo, 168 h
How it was run: as §4, with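 “mg/ml)” for “mg/ml) with Boost at each dose”, “allowed. Where given, Boost was taken with each dose.” for “allowed.”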

[22] = Apparent total body clearance in fasted healthy human at 400 mg administered as single dose suspension after 20 mins after consumption of high fat meal; format: ADME, organism-based; details: in vivo; how it was run: as §5
[23] = AUC in healthy human at 400 mg administered as single dose suspension coadministered with nutritional supplement; format: ADME, organism-based; details: plasma; how it was run: as §6

`CC[C@@H]([C@H](C)O)n1ncn(-c2ccc(N3CCN(c4ccc(OC[C@@H]5CO[C@@](Cn6cncn6)(c6ccc(F)cc6F)C5)cc4)CC3)cc2)c1=O` [POSACONAZOLE] showed an AUC (Homo sapiens [1]) of 80.6 µg·h/mL, a half-life [2] of 24.5 h and an AUC (Homo sapiens [3]) of 52.3 µg·h/mL. For the same compound, the Activity (Homo sapiens [4]) was 25%, the AUC [5] was 5.6 µg·h/mL and the Activity (Homo sapiens [6]) was 33%. It also gave an Activity (Homo sapiens [7]) of 38%, a Tmax [8] of 6 h and a Vd/F [9] of 3920 L. It also gave a half-life [10] of 25.2 h, an Activity (Homo sapiens [11]) of 15% and a half-life [12] of 27.7 h. For the same compound, the Activity (Homo sapiens [13]) was 25%, the Cmax [14] was 0.274 µg/mL and the CL/F [15] was 1830 mL/min. For the same compound, the Activity (Homo sapiens [16]) was 25%, the AUC [17] was 7.39 µg·h/mL and the Tmax [18] was 5 h. For the same compound, the AUC [19] was 10.4 µg·h/mL, the half-life [20] was 22.6 h and the Activity (Homo sapiens [21]) was 25%. For the same compound, the CL/F [22] was 395 mL/min and the AUC [23] was 8.96 µg·h/mL.
